What is called IC50 is the concentration at which inhibition is half-maximal. The term inhibition denotes how much of the control response was suppressed. As a reminder, the clearance is a measure of how efficiently the substance is removed, as volume per time. Usually AUC(0-t) stands for exposure summed from dosing to a finite time, without extrapolation to infinity. A lower AUC(0-t) goes with low exposure. A word on the Tmax: it is the time from dosing to the highest level. One may read the bioavailability as dose-corrected exposure relative to a reference, in per cent. A lower bioavailability goes with poor availability. The term half-life denotes how long it takes for the measured level to halve.

The values that follow come from ChEMBL document CHEMBL4028818, “Tricyclic 4,4-dimethyl-3,4-dihydrochromeno[3,4-d]imidazole derivatives as microsomal prostaglandin E2 synthase-1 (mPGES-1) inhibitors: SAR and in vivo efficacy in hyperalgesia pain model” (Bioorg Med Chem Lett, 2017).

Data set [1] concerns the target Prostaglandin G/H synthase 1 (Homo sapiens, UniProt P23219). Briefly: Inhibition of COX1 in human U937 cells assessed as decrease in PGE2 release using arachidonic acid as substrate preincubated for 15 mins followed by arachidonic acid addition measured after 5 mins. The class given is cell-based.
The target in data set [2] is T1, Prostaglandin G/H synthase 2 (Homo sapiens, UniProt P35354).
T1 sequence (P35354 whole entry): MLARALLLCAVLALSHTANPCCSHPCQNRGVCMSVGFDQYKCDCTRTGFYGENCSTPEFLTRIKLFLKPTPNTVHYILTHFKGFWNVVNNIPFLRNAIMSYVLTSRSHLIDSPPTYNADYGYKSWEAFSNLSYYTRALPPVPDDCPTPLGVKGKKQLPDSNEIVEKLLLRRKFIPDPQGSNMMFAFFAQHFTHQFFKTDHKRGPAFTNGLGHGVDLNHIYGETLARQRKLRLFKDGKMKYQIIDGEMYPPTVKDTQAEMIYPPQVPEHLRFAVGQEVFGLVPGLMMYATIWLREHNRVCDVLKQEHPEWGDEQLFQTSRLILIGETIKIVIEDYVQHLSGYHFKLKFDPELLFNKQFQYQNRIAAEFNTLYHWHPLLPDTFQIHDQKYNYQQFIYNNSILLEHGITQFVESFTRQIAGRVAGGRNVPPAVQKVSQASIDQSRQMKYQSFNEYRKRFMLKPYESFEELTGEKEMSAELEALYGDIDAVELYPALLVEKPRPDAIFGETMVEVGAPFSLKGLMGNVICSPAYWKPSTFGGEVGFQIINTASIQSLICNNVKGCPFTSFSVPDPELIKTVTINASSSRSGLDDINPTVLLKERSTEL
Briefly: Inhibition of recombinant human N-terminal His-tagged COX2 expressed in baculovirus infected Sf21 insect cells assessed as decrease in PGE2 release using arachidonic acid as substrate preincubated for 15 mins followed by arachidonic acid addition measured after 5 mins.

Data set [3] is described as follows: Metabolic stability in human liver microsomes assessed as parent compound remaining at 1 uM after 60 mins in presence of NADPH by LC/MS/MS analysis. The class given is ADME, microsome. As to conditions: read-out: Stability; call rule not given here. The method, boiled down:
(§1)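 Compound at 1.0 µM was incubated with liver microsomes (1.0 mg/mL protein) at 37 °C for 60 min. Samples were analysed by LC/MS/MS as % parent remaining. Run in triplicate.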
A general note: Liver microsomes are vesicles of endoplasmic reticulum, rich in cytochrome P450 enzymes.

A short description of data set [4]: Metabolic stability in rat liver microsomes assessed as parent compound remaining at 1 uM after 60 mins in presence of NADPH by LC/MS/MS analysis. The class given is ADME, microsome. Particulars: read-out: Stability. A digest of the protocol:
as §1

Data set [5] can be described thus: Metabolic stability in Guinea pig liver microsomes assessed as parent compound remaining at 1 uM after 60 mins in presence of NADPH by LC/MS/MS analysis. The format is ADME, Cavia porcellus, microsome. Particulars: read-out: Stability. The method, boiled down: as §1
The target in data set [6] is CYP3A4 (Homo sapiens, UniProt P08684). The data set is described as follows: Inhibition of CYP3A4 in human liver microsomes at 10 uM measured after 20 mins in presence of NADPH by LC/MS/MS analysis relative to control. The class given is ADME. A digest of the protocol:
(§2)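 CYP isoforms 1A2, 2D6, 3A4, 2C9 and 2C19 were tested at 1 and 10 µM. Results are % inhibition compared with a no-inhibitor control, run in triplicate.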

The target in data set [7] is CYP2C9 (Homo sapiens, UniProt P11712). The data set is described as follows: Inhibition of CYP2C9 in human liver microsomes at 10 uM measured after 20 mins in presence of NADPH by LC/MS/MS analysis relative to control. The format is ADME. The method, boiled down: as §2
Sequence of CYP2C9 (P11712 whole entry): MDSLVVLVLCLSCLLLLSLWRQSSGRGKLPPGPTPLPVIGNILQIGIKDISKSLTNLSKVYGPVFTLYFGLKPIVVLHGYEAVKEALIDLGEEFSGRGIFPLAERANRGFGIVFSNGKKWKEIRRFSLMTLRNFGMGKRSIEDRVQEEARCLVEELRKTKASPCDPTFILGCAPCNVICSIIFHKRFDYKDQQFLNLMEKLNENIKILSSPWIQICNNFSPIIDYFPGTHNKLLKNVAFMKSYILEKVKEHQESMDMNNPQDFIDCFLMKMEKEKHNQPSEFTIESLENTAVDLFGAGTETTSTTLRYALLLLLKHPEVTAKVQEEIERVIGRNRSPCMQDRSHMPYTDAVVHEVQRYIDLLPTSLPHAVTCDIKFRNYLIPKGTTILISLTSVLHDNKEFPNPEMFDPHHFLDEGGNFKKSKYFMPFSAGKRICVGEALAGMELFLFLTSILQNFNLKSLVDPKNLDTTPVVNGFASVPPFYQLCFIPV
Data set [8] in a line: Protein binding in Guinea pig plasma at 10 uM after 5 to 10 mins by LC-MS/SM analysis. Particulars: read-out: PPB. The format is ADME, cell-free, Cavia porcellus. A digest of the protocol: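 Plasma protein binding was measured by equilibrium dialysis at 10 µM compound.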
Data set [9] in a line: Clearance in Sprague-Dawley rat at 5 mg/kg, iv administered as single bolus dose. The class given is ADME, organism-based. As to conditions: in vivo. A digest of the protocol: (§3)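 Male Sprague-Dawley rats were dosed i.v. in a vehicle of 20% NMP + 20% ethanol + 60% PEG 200. T1/2, CL and Vz were derived. Values are mean ± SD, n = 3.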
Data set [10] can be described thus: Apparent volume of distribution in Sprague-Dawley rat at 5 mg/kg, iv administered as single bolus dose. The class given is ADME, organism-based. As to conditions: in vivo, read-out: Vz. The method, boiled down:
as §3

Data set [11] can be described thus: AUC (0 to 24 hrs) in Sprague-Dawley rat at 10 mg/kg, po. The format is ADME, organism-based. On the set-up: dose 10 mg/kg, time < 24 hr, route oral. As to conditions: in vivo. A digest of the protocol:
(§4)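 Male Sprague-Dawley rats were dosed orally as a 0.5% methylcellulose suspension. Cmax, AUC0-24, Tmax, T1/2 and %F were determined. Values are mean ± SD, n = 3.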

The nature of data set [12]: Tmax in Sprague-Dawley rat at 10 mg/kg, po. The format is ADME, organism-based. As to conditions: in vivo. A digest of the protocol:
as §4

A short description of data set [13]: Oral bioavailability in Sprague-Dawley rat at 10 mg/kg. As to conditions: in vivo. The class given is ADME, organism-based. A digest of the protocol:
as §4

Data set [14] is described as follows: Half life in Sprague-Dawley rat at 10 mg/kg, po. The class given is ADME, organism-based. Particulars: in vivo. The method, boiled down:
as §4

Data set [15] has as its target Cytochrome P450 2C19 (Homo sapiens, UniProt P33261). The data set is described as follows: Inhibition of CYP2C19 in human liver microsomes at 1 uM measured after 40 mins in presence of NADPH by LC/MS/MS analysis. The class given is ADME. A digest of the protocol:
as §2

Data set [16] has as its target CYP2C19 (Homo sapiens, UniProt P33261). The data set is described as follows: Inhibition of CYP2C19 in human liver microsomes at 10 uM measured after 40 mins in presence of NADPH by LC/MS/MS analysis relative to control. The class given is ADME. A digest of the protocol:
as §2

Data set [17] concerns the target T2, Cytochrome P450 1A2 (Homo sapiens, UniProt P05177).
T2 sequence (P05177 whole entry): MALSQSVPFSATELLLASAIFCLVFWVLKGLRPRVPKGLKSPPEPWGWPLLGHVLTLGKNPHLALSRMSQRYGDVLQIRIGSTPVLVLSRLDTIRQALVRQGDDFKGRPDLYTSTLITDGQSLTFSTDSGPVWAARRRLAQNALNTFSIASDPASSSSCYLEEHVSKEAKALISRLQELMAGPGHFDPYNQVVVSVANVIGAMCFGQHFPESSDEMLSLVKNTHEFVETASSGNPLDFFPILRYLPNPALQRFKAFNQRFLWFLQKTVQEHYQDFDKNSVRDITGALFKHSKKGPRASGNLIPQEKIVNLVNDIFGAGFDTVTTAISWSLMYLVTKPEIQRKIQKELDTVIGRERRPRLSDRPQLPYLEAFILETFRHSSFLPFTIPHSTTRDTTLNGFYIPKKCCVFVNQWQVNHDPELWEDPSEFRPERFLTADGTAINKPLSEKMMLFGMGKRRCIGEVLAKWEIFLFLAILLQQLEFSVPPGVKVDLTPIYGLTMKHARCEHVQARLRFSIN
Briefly: Inhibition of CYP1A2 in human liver microsomes at 1 uM measured after 20 mins in presence of NADPH by LC/MS/MS analysis. The format is ADME. The method, boiled down: as §2

The target of data set [18] is Cytochrome P450 2D6 (Homo sapiens, UniProt P10635). The data set is described as follows: Inhibition of CYP2D6 in human liver microsomes at 1 uM measured after 20 mins in presence of NADPH by LC/MS/MS analysis. The class given is ADME. A digest of the protocol: as §2
Sequence of Cytochrome P450 2D6 (P10635 whole entry): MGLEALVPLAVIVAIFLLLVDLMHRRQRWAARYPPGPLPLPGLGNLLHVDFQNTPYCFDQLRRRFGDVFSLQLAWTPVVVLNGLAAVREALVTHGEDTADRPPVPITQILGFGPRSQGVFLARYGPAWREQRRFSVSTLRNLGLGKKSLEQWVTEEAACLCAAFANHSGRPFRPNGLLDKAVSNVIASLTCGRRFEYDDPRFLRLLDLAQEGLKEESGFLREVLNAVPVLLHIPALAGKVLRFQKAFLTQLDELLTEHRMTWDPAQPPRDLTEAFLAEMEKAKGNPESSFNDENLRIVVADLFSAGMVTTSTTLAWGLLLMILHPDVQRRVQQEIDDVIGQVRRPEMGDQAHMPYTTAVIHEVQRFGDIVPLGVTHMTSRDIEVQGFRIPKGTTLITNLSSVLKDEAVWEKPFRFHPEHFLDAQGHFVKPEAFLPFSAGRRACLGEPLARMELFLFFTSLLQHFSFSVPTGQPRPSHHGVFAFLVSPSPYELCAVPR
Data set [19] deals with Cytochrome P450 3A4 (Homo sapiens, UniProt P08684). The data set is described as follows: Inhibition of CYP3A4 in human liver microsomes at 1 uM measured after 20 mins in presence of NADPH by LC/MS/MS analysis. The format is ADME. A digest of the protocol: as §2
Sequence of Cytochrome P450 3A4 (P08684 whole entry): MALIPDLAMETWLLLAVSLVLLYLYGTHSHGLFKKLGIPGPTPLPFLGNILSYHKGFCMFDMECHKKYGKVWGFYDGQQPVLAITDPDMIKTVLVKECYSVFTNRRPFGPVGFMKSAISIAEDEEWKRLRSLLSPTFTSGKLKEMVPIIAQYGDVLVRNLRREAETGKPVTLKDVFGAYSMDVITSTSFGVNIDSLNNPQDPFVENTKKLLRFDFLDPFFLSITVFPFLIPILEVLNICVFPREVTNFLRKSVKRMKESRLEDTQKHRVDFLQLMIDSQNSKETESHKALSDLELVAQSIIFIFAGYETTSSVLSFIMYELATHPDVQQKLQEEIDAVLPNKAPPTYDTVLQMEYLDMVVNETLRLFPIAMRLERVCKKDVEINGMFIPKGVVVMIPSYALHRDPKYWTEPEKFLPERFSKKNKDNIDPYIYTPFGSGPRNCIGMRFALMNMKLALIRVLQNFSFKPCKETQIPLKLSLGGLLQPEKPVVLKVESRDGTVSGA
Data set [20] has as its target Cytochrome P450 2C9 (Homo sapiens, UniProt P11712). The data set is described as follows: Inhibition of CYP2C9 in human liver microsomes at 1 uM measured after 20 mins in presence of NADPH by LC/MS/MS analysis. The format is ADME. A digest of the protocol:
as §2

Sequence of CYP3A4 (P08684 whole entry, canonical isoform): as the sequence (P08684 whole entry) above
Sequence of Cytochrome P450 2C19 (P33261 whole entry): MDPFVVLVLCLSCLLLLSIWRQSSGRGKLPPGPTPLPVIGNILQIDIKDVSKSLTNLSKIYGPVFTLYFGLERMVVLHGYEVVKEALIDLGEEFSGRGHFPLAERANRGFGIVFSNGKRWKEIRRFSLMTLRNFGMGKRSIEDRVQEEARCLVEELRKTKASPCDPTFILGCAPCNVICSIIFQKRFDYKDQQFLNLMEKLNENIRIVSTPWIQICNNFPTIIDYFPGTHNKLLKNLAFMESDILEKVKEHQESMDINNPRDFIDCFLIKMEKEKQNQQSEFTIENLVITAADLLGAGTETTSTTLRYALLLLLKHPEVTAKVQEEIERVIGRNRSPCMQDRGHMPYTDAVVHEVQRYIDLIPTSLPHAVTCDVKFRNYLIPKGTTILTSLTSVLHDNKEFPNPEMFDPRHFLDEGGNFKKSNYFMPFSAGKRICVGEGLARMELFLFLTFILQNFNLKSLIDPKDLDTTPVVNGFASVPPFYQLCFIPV
Sequence of CYP2C19 (P33261 whole entry): as above
Sequence of Prostaglandin G/H synthase 1 (P23219 whole entry): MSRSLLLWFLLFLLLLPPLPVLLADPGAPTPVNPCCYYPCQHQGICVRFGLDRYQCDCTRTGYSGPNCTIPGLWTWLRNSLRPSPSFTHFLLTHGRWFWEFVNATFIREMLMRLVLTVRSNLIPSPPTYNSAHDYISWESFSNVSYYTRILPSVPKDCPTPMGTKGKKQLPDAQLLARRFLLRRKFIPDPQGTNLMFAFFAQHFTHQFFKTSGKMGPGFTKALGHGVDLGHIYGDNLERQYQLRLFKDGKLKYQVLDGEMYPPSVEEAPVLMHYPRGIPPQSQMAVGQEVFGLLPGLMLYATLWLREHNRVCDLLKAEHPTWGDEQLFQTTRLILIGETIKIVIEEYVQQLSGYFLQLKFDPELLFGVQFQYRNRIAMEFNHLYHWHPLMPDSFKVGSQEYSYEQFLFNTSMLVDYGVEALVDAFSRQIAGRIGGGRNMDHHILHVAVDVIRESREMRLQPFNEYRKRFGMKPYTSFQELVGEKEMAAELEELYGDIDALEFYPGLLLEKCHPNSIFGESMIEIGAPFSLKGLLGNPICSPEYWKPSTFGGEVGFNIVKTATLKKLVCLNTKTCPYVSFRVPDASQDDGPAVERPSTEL
Sequence of Cytochrome P450 2C9 (P11712 whole entry): as the sequence (P11712 whole entry) above

With `CC1(C)Oc2cc(C#Cc3cc(Cl)ccc3F)ccc2-c2[nH]c(-c3c(F)cccc3Cl)nc21`, the IC50 turned out to be 0.06 µM in data set [1] and 9.88 µM in [2]. The remaining at 1 h, 1 µM in [3] is 76%; in [4] it was 44%; in [5] it was 73%. The inhibition at 20 min, 10 µM in data set [6] was determined as 31%; in data set [7], 33.3%. In addition, the fraction unbound at 10 µM in data set [8] is under 0.005. This compound also displayed a clearance in [9] of 11.1 mL/min/kg. Also, the Vd in [10] turned out to be 5.3 L/kg. This compound also yielded an AUC(0-t) at 24 h in data set [11] of 12400 ng·h/mL. Besides, the Tmax in data set [12] came out at 4 h. In addition, the bioavailability in data set [13] is 85%. The compound also showed a half-life in data set [14] of 406 min. Further, the “inhibition (INH)” value in data set [15], in [17], in data set [18], in [19] and in [20] was “Not Active” each time. Moreover, in [16], the inhibition at 40 min, 10 µM is 17 to 26%.
Turning to `CC1(C)Oc2cc(-c3cccc(OC(F)(F)F)c3)ccc2-c2[nH]c(-c3c(F)cccc3Cl)nc21`, the IC50 in [1] is 6.75 µM; in data set [2] it was over 10 µM. Also, the remaining at 1 h, 1 µM in data set [3] stood at 84%; in [4], 83%; in data set [5], 80%. Also, the inhibition at 20 min, 10 µM amounted to 8.4% in [6] and 45.4% in [7]. In data set [8], the fraction unbound at 10 µM is under 0.005. Besides, the clearance in data set [9] came out at 3.63 mL/min/kg. Also, the Vd in [10] worked out at 3.11 L/kg. The same compound gave an AUC(0-t) at 24 h in data set [11] of 12600 ng·h/mL. Also, in data set [12], the Tmax is 4 h. Besides, the bioavailability in [13] was determined as 33%. The same compound showed a half-life in data set [14] of 672 min. Besides, the “inhibition (INH)” value in data set [15], in data set [17], in data set [18], in [19] and in data set [20] was “Not Active” each time. In addition, the inhibition at 40 min, 10 µM in data set [16] came to 27.2%.
